These results are taken from ChEMBL document CHEMBL1140172, “5-N-methylated quindoline derivatives as telomeric g-quadruplex stabilizing ligands: effects of 5-N positive charge on quadruplex binding affinity and cell proliferation” (J Med Chem, 2008).

A short description of test [1]: Binding affinity to synthetic HTG21 telomere assessed as conversion of preformed hybrid-type G-quadruplex to antiparallel G-quadruplex structure at 5 uM in presence of K+ ions by CD spectroscopy. The method in brief: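 CD on HTG21 at 5 µM strand in 10 mM Tris-HCl pH 7.4 with 100 mM KCl. Sample heated to 95 °C for 5 min, slowly cooled, held at 4 °C overnight. Titrated with 0–5 mol equiv compound. Scans from 230–450 nm at 25 °C, buffer baseline subtracted, at least three scans averaged.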

Test [2] can be described thus: Inhibition of amplification of synthetic HTG21 telomere assessed as G-quadruplex stabilization by PCR. The method in brief: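 PCR stop assay with HTG21 and its partial complementary oligonucleotide (10 pmol each), 0.16 mM dNTP, 2.5 U Taq and test compound. Program: 94 °C for 3 min, then 30 cycles of 94/58/72 °C for 30 s each. Products run on 15% native PAGE and silver stained. IC50 taken from band optical density as 50% inhibition of PCR.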

Test [3] deals with Telomerase reverse transcriptase (Homo sapiens, UniProt O14746). Kind of test: Inhibition of telomerase in human MCF7 cells by cell-free telomerase repeat amplification protocol assay. The method in brief:
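Modified TRAP using 100 ng of MCF-7 extract in 20 mM Tris-HCl pH 8.0 with 63 mM KCl, 1.5 mM MgCl2, 1 mM EGTA, 50 µM dNTPs, primers TSG4/TS/CXext/NT and a TSNT internal control. Compound or water added, 30 min elongation at 30 °C, then 30 PCR cycles. Read-out by 10% native PAGE with silver stain; TelIC50 from band optical density.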

Test [4] in a line: Binding affinity to synthetic HTG21 telomere assessed as change in G-qudraplex DNA melting temperature at 1 uM by FRET method.
A short description of test [5]: Binding affinity to synthetic [d(T2AG3)] oligonucleotide by NMR spectroscopy. The method in brief:
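1H NMR titration at 25 °C of HPLC-purified d(T2AG3) at 0.5 mM in 90% H2O/10% D2O with 150 mM KCl and 25 mM potassium phosphate pH 7.0. Watergate water suppression; imino proton shifts monitored.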

Test [6] in a line: Binding affinity to synthetic [d(T2AG3)] oligonucleotide assessed as increase in DNA melting temperature by NMR spectroscopy. In a few lines: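 1H NMR thermal denaturation of d(T2AG3) at 0.5 mM in 90% H2O/10% D2O with 150 mM KCl and 25 mM potassium phosphate pH 7.0. Spectra recorded every 5 °C from 25–90 °C after 15 min equilibration at each step, Watergate water suppression.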

Test [7] relates to HL-60. The test is described as follows: Decrease in telomere length in human HL60 cells at 0.06 uM after 16 days by telomeric restriction fragment length assay. It counts as functional, cell-based. The method in brief:
(§1)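 Cells were reseeded every 4 days with continuous compound or 0.1% DMSO for 16 days. Genomic DNA was cut with HinfI/RsaI and run on 0.8% agarose. It was then Southern blotted and probed with a DIG-labelled telomeric repeat probe, detected by anti-DIG alkaline phosphatase chemiluminescence to give TRF length.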

Test [8] has as its system HL-60. The test is described as follows: Decrease in telomere length in human HL60 cells at 0.03 uM after 16 days by telomeric restriction fragment length assay. The class given is functional, cell-based. The method in brief:
as §1

Test [9] has as its system CA46. The test is described as follows: Decrease in telomere length in human CA46 cells at 0.06 uM after 16 days by telomeric restriction fragment length assay. It counts as functional, cell-based. The method in brief: as §1
The test system of test [10] is HL-60. The test is described as follows: Cytotoxicity against human HL60 cell after 48 hrs by MTT assay. The note with it: HL-60, 48 h. The class given is functional, cell-based. In a few lines:
(§2)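 MTT assay: cells seeded at 1.0 × 10^3 per well in RPMI-1640 with 10% FBS and exposed to a range of ligand concentrations for 48 h at 37 °C, 5% CO2. MTT added for 4 h, formazan dissolved in DMSO, OD read at 570 nm. Each dose run in triplicate; IC50 from mean OD versus concentration curves.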
(In general: Tetrazolium assays rely on reduction of a dye to a coloured formazan, in cell work by metabolically active cells.)

Test [11] deals with CA46. The test is described as follows: Cytotoxicity against human CA46 cell after 48 hrs by MTT assay. The note with it: CA46, 48 h. It counts as functional, cell-based. The method in brief: as §2
The test system of test [12] is HL-60. Kind of test: Growth inhibition in human HL60 cells at 0.06 uM after 12 days. It counts as functional, cell-based. The method in brief:
(§3)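 Long-term culture: 1.0 × 10^5 cells per flask with ligand at 0.03 or 0.06 µM, or 0.1% DMSO. Every 4 days cells were counted and reseeded at 1.0 × 10^5 with fresh treatment, for 16 days. Each point done three times.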

Test [13] relates to HL-60. Kind of test: Growth inhibition in human HL60 cells assessed as increase in population doubling time at 0.03 uM. The class given is functional, cell-based. In a few lines:
as §3

For test [14], the system named is CA46. Kind of test: Growth inhibition in human CA46 cells at 0.06 uM after 12 days. It counts as functional, cell-based. In a few lines: as §3
The subject of test [15] is CA46. The test is described as follows: Growth inhibition in human CA46 cells assessed as increase in population doubling time at 0.03 uM. The class given is functional, cell-based. The method in brief: as §3
In test [16] the test system is HL-60. Kind of test: Induction of senescence in human HL60 cells at 0.06 uM administered continuously for 16 days by senescence-associated beta-galactosidase assay. It counts as functional, cell-based. In a few lines: (§4)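 Cells were treated continuously with 0.06 µM ligand or 0.1% DMSO for 16 days. They were fixed in 2% formaldehyde/0.2% glutaraldehyde for 15 min at room temperature, washed in PBS, and stained overnight at 37 °C with 1 mg/mL X-Gal stain solution.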

In test [17] the test system is CA46. The test is described as follows: Induction of senescence in human CA46 cells at 0.06 uM administered continuously for 16 days by senescence-associated beta-galactosidase assay. The class given is functional, cell-based. In a few lines: as §4
Test [18] in a line: Binding affinity to synthetic HTG21 telomere by competition dialysis method. The method in brief:
(§5)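 Competition dialysis, Tris-HCl 10 mM pH 7.4 with 100 mM NaCl. Each nucleic acid (0.5 mL, 45 µM monomeric unit) in a 1000 MWCO dialysis unit, all dialyzed together against a common ligand solution for 24 h at room temperature. DNA samples brought to 1% SDS. Total ligand in each tube and free ligand in dialysate read by absorbance (425 or 415 nm). Bound = total − free.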

Test [19] in a line: Binding affinity to synthetic Pu27 oligonucleotide by competition dialysis method. In a few lines:
as §5

The nature of test [20]: Binding affinity to synthetic HT7 oligonucleotide by competition dialysis method. In a few lines:
as §5

Active and inactive are the calls of the source. The rule behind the calls is not given here. Some results are limits rather than exact numbers.

Telomerase reverse transcriptase, sequence (O14746 whole entry): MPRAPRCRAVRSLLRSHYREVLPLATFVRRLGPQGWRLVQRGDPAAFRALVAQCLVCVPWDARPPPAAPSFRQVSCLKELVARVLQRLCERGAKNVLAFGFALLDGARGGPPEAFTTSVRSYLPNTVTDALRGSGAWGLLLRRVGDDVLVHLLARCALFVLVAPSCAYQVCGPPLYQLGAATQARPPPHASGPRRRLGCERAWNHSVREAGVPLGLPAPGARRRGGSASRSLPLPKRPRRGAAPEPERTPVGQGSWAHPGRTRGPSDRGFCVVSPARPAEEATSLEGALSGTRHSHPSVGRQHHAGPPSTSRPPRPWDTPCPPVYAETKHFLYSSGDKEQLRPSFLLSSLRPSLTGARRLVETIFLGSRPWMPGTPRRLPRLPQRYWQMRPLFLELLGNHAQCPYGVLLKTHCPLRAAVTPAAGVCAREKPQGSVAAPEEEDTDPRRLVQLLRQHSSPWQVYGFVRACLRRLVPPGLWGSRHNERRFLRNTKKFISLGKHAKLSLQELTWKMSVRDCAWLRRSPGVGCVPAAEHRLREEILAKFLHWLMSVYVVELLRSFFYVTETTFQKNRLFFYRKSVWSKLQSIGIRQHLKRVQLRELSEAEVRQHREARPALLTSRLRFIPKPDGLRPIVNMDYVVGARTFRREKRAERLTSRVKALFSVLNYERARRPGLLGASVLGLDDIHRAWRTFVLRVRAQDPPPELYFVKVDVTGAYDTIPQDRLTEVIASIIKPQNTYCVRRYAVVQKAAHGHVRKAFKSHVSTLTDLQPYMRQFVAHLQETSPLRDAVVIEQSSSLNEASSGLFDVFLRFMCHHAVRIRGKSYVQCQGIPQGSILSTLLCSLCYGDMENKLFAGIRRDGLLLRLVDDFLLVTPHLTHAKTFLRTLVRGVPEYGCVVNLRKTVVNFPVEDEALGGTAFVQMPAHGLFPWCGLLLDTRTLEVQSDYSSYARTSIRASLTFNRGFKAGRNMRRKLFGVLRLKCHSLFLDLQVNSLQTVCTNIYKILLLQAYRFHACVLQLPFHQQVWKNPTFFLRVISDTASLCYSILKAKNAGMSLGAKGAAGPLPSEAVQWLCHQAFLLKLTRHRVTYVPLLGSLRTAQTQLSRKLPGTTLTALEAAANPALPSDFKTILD

Take `CN(C)CCCNc1c2ccccc2[n+](C)c2c1oc1ccccc12`: in test [1], the result was Active. Further, the IC50 in test [2] came out at 6.1 µM; in test [3], 0.37 µM. Also, in test [4], the ΔTm is 14 °C.
As for `CN(C)CCNc1c2ccccc2[n+](C)c2c1[nH]c1c(F)cc(F)cc12`, the outcome in [1] was Active. Further, the IC50 in test [2] is greater than 20 µM. Besides, in test [4], the ΔTm worked out at 11 °C.
The matching figures for `C[n+]1c2ccccc2c(NCCN2CCOCC2)c2oc3ccccc3c21`: “Active”, greater than 20 µM and 9 °C.
With `C[n+]1c2ccccc2c(NCCCN2CCOCC2)c2[nH]c3ccccc3c21`, in [1], the outcome was Active. The IC50 in [2] is greater than 20 µM. For the same compound, the ΔTm in [4] was 12 °C.
Turning to `C[n+]1c2ccccc2c(NCCCO)c2oc3ccccc3c21`, the outcome in [1] was Active. Further, the IC50 in test [2] is greater than 20 µM. Also, the ΔTm in test [4] was found to be 10 °C.
Take `CN(C)CCNc1c2ccccc2[n+](C)c2c1[nH]c1ccccc12`: the outcome in test [1] was Active. The IC50 in test [2] came to 10.3 µM. The ΔTm in test [4] came to 13 °C.
Turning to `CN(C)CCNc1c2ccccc2[n+](C)c2c1[nH]c1ccc(F)cc12`, the outcome in [1] was Active. Moreover, the IC50 in test [2] was 13 µM. For the same compound, the ΔTm in test [4] turned out to be 14 °C.
On to `CCN(CC)CCNc1c2ccccc2[n+](C)c2c1[nH]c1ccccc12`, for which the outcome in test [1] was Active. In addition, in test [2], the IC50 turned out to be 12 µM. In addition, the ΔTm in test [4] is 12 °C.
As to `CCN(CC)CCCNc1c2ccccc2[n+](C)c2c1oc1ccccc12`, in test [1], the result was Active. Moreover, in test [2], the IC50 was determined as 5.7 µM. The ΔTm in test [4] is 15 °C.
As for `C[n+]1c2ccccc2c(NCCO)c2oc3ccccc3c21`, in test [1], the outcome was Active. Moreover, the IC50 in test [2] was greater than 20 µM. For the same compound, the ΔTm in test [4] turned out to be 4 °C.
Consider `CCN(CC)CCCNc1c2ccccc2[n+](C)c2c1[nH]c1c(F)cc(F)cc12`, for which the outcome in [1] was Active. For the same compound, the IC50 in test [2] stood at 5.5 µM; in [3] it was 0.27 µM. For the same compound, the ΔTm in [4] came to 15 °C.
On to `C[n+]1c2ccccc2c(NCCCN2CCOCC2)c2oc3ccccc3c21`, for which the outcome in [1] was Active. Moreover, the IC50 in test [2] amounted to 18 µM. For the same compound, in [4], the ΔTm was 13 °C.
The matching figures for `C[n+]1c2ccccc2c(NCCN2CCOCC2)c2[nH]c3ccccc3c21`: “Active”, greater than 20 µM and 10 °C.
As to `CN(C)CCCNc1c2ccccc2[n+](C)c2c1[nH]c1ccc(F)cc12`, the outcome (in [1]; in [5]; in the test with HL-60 [7]; in the test on HL-60 [8]; with CA46 [9]; in the test with HL-60 [12]) was Active. Further, the outcome with HL-60 [13], in the test on CA46 [14], in the test on CA46 [15], in the test on HL-60 [16] and in the test on CA46 [17] was Active. In addition, the IC50 in test [2] is 8 µM; in [3], 0.31 µM; with HL-60 [10] it was 1.21 µM; in the test on CA46 [11] it was 1.36 µM. Moreover, the ΔTm in [6] came to 25 °C; in [4], 14 °C.
As for `CCN(CC)CCNc1c2ccccc2[n+](C)c2c1oc1ccccc12`, the outcome in test [1] was Active. For the same compound, the IC50 in [2] amounted to 13 µM. For the same compound, in test [4], the ΔTm came out at 12 °C.
On to `CCN(CC)CCNc1c2ccccc2[n+](C)c2c1[nH]c1c(F)cc(F)cc12`, for which the outcome in test [1] was Active. The IC50 in test [2] came out at 15 µM. The ΔTm in test [4] stood at 11 °C.
In the case of `CN(C)CCCNc1c2ccccc2[n+](C)c2c1[nH]c1ccccc12`, the outcome in test [1], in test [18], in test [19] and in test [20] was Active. The IC50 in test [2] was found to be 4.5 µM; in test [3], 0.22 µM. The ΔTm in [4] worked out at 17 °C.
For the compound `C[n+]1c2ccccc2c(NCCCO)c2[nH]c3ccccc3c21`, the result in [1] was Active. Besides, in test [2], the half-inhibitory concentration (IC50) is greater than 20 µM. In addition, in test [4], the ΔTm worked out at 7 °C.
`CN(C)CCCNc1c2ccccc2[n+](C)c2c1[nH]c1c(F)cc(F)cc12`: in [1], the outcome was Active. The IC50 worked out at 9 µM in test [2] and 0.4 µM in test [3]. Moreover, in test [4], the ΔTm turned out to be 15 °C.
Consider `CCN(CC)CCCNc1c2ccccc2[n+](C)c2c1[nH]c1ccccc12`, for which the result in test [1] was Active. The half-inhibitory concentration (IC50) was determined as 5.1 µM in [2] and 0.16 µM in test [3]. Also, the ΔTm in [4] is 19 °C.
As to `CN(C)CCNc1c2ccccc2[n+](C)c2c1oc1ccccc12`, in [1], the result was Active. Further, the IC50 in [2] stood at 11.5 µM. For the same compound, in [4], the ΔTm is 11 °C.
As to `CCN(CC)CCCNc1c2ccccc2[n+](C)c2c1[nH]c1ccc(F)cc12`, the outcome in test [1] was Active. Further, the IC50 in [2] worked out at 5 µM; in test [3], 0.2 µM. Also, in [4], the ΔTm was 18 °C.
Regarding `CCN(CC)CCNc1c2ccccc2[n+](C)c2c1[nH]c1ccc(F)cc12`, the outcome in [1] was Active. Besides, in test [2], the IC50 was found to be 18 µM. In addition, in test [4], the ΔTm was 12 °C.
For `C[n+]1c2ccccc2c(NCCO)c2[nH]c3ccccc3c21` the same measures were “Active”, greater than 20 µM and 5 °C.
`CN(C)CCCNc1c2ccccc2nc2c1[nH]c1ccccc12`: the IC50 in [2] is greater than 20 µM; in test [3] it was 0.63 µM. The ΔTm in test [4] came to 9 °C.

A word on the IC50: it is the concentration that gives 50% inhibition. For orientation: ΔTm means the shift of the melting midpoint relative to a reference.
